Reference: ChEMBL document CHEMBL4602720, “Degradation versus Inhibition: Development of Proteolysis-Targeting Chimeras for Overcoming Statin-Induced Compensatory Upregulation of 3-Hydroxy-3-methylglutaryl Coenzyme A Reductase” (J Med Chem, 2020)
Calls of active or inactive are those of the source. The rule behind the calls is not given here.

Experiments:
[1] = molecular target: T1, Protein cereblon/3-hydroxy-3-methylglutaryl-coenzyme A reductase (Cricetulus griseus) (UniProt P00347+G3H338); test: Protac activity at CRBN/HMGCR in Insig-1/Insig-2 deficient Chinese hamster SRD15 cells assessed as HMGCR level at 1 uM after 16 hrs in presence of 0.3 uM atorvastatin by immunoblotting analysis (reference value: 1)
Target sequence in this assay (G3H338 1-445 partner): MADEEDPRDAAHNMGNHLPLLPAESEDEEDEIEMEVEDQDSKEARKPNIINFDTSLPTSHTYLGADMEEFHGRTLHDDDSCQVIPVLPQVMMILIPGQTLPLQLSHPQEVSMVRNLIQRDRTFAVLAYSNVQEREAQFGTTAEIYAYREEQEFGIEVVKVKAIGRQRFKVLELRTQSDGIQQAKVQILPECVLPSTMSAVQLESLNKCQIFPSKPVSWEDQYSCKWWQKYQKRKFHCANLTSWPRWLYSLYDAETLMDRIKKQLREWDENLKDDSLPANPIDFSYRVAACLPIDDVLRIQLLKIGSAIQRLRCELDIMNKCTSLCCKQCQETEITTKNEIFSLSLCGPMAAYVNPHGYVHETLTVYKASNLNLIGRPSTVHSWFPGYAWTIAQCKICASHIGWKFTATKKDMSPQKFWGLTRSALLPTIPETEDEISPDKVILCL
Target sequence in this assay (P00347 whole entry): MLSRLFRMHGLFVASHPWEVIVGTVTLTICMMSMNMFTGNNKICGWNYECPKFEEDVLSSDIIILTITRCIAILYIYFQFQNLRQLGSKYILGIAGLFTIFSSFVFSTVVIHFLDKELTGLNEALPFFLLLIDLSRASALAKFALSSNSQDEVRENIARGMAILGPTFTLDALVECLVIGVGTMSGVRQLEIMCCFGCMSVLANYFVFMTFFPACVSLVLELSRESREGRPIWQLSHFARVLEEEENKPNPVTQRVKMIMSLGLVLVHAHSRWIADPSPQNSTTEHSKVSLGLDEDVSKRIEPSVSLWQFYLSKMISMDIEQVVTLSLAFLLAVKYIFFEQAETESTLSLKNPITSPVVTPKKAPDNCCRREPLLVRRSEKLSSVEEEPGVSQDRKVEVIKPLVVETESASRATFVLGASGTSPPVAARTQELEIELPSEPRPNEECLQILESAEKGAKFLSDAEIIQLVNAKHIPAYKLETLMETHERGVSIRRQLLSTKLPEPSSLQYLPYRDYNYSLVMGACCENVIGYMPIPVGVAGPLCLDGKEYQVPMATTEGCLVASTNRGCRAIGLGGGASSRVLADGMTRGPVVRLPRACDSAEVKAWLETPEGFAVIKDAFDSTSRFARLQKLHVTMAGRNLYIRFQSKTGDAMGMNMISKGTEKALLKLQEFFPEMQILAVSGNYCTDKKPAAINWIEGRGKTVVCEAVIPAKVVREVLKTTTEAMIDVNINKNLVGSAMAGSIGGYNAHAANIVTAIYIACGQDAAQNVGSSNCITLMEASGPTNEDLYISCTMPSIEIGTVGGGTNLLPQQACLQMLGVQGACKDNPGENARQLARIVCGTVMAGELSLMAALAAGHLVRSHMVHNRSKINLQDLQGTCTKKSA

[2] = molecular target: T1, Protein cereblon/3-hydroxy-3-methylglutaryl-coenzyme A reductase (Cricetulus griseus); test: Protac activity at CRBN/HMGCR in 5'-GGAAGUCGAAGACCAAGAU-3' siRNA transfected in Insig-1/Insig-2 deficient Chinese hamster SRD15 cells assessed as induction of HMGCR degradation at after 16 hrs by immunoblotting analysis
In short: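 SRD15 cells (Insig-1/Insig-2-deficient CHO-7) in Medium A with 5% FBS at 37 °C, 5% CO2; transfected with negative-control or Crbn-targeting siRNA duplexes for 48 h, then given 1 μM degrader for 16 h. HMGCR by SDS-PAGE immunoblot of RIPA lysates. Knockdown efficiency checked by qRT-PCR against hamster GAPDH, comparative CT method. n = 3 independent experiments.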
Target sequence in this assay (G3H338 1-445 partner): as the sequence (G3H338 1-445 partner) above
Target sequence in this assay (P00347 whole entry): as the sequence (P00347 whole entry) above

[3] = molecular target: T1, Protein cereblon/3-hydroxy-3-methylglutaryl-coenzyme A reductase (Cricetulus griseus); test: Protac activity at CRBN/HMGCR in Insig-1/Insig-2 deficient Chinese hamster SRD15 cells assessed as increase in ubiquitination level of HMGCR at 1 uM incubated for 4 hrs in presence of MG132 by Western blot analysis
In short: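 SRD15 cells given DMSO or 1 μM degrader together with 10 μM MG132 for 4 h. Lysates probed by immunoblot with P4D1 anti-ubiquitin antibody for high-molecular-weight HMGCR smears.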

[4] = molecular target: T1, Protein cereblon/3-hydroxy-3-methylglutaryl-coenzyme A reductase (Cricetulus griseus); test: Protac activity at CRBN/HMGCR in Insig-1/Insig-2 deficient Chinese hamster SRD15 cells assessed as HMGCR level at 0.01 uM after 16 hrs by immunoblotting analysis (reference value: 1)
In short: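 Dose-response in SRD15 cells in Medium A with 5% FBS, 16 h treatment, DMSO final 0.1% or lower. RIPA lysates immunoblotted for HMGCR. HMGCR densitometry normalized to actin, with the DMSO group set to 1. Three repeats. DC50 is taken from a dose-response fit of the semi-quantitative blots, mean of 3 independent experiments.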
Target sequence in this assay (G3H338 1-445 partner): as the sequence (G3H338 1-445 partner) above
Target sequence in this assay (P00347 whole entry): as the sequence (P00347 whole entry) above

[5] = molecular target: Protein cereblon/3-hydroxy-3-methylglutaryl-coenzyme A reductase (Homo sapiens) (UniProt P04035+Q96SW2); test: Protac activity at human Flag-tagged CRBN/T7-tagged HMGCR transfected in Insig-1/Insig-2 deficient Chinese hamster SRD15 cells assessed as induction of HMGCR degradation at 0.01 to 1 uM after 16 hrs by immunoblotting analysis
Sequence of Protein cereblon/3-hydroxy-3-methylglutaryl-coenzyme A reductase (Homo sapiens) (P04035 whole entry, looked up): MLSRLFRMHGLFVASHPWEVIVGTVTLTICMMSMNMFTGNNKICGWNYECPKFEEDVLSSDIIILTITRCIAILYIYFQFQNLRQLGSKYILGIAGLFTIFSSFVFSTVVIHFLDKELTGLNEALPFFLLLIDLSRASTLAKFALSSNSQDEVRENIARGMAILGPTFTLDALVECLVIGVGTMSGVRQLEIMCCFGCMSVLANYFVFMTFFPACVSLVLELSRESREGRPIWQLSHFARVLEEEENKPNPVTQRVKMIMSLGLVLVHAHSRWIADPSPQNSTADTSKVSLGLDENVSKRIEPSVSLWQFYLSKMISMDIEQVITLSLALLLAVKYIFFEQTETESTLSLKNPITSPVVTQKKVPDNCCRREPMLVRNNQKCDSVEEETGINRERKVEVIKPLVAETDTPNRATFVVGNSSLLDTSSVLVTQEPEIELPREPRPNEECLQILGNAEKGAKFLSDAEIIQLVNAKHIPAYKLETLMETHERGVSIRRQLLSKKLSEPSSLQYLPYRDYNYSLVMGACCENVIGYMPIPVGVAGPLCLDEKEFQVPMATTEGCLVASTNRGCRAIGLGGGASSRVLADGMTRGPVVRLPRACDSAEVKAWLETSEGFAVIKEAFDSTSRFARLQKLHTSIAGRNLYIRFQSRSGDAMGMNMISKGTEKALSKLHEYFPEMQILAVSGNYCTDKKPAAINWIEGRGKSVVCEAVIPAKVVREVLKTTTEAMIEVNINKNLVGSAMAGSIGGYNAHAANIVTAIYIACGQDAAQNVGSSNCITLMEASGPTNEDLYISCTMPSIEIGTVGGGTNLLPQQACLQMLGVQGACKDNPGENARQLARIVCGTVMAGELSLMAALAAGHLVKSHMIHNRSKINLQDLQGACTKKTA
Sequence of Protein cereblon/3-hydroxy-3-methylglutaryl-coenzyme A reductase (Homo sapiens) (Q96SW2 whole entry, looked up): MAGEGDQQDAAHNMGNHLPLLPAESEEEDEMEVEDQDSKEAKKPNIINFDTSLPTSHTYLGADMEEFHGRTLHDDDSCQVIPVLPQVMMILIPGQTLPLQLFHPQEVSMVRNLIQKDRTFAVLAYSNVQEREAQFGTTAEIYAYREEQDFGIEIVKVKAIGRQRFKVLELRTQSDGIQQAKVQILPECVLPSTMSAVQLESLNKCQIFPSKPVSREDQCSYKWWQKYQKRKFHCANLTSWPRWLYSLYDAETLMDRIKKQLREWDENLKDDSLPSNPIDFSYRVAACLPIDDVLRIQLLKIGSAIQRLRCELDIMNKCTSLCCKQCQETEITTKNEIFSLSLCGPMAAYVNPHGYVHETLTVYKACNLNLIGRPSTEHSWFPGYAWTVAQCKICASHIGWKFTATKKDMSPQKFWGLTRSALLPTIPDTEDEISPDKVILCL
In short: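 SRD15 cells co-transfected with T7-HMGCR and Flag-CRBN (wild type or YW/AA mutant), then treated with DMSO or 1 μM compound for 16 h; transfected HMGCR measured by immunoblotting.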

[6] = molecular target: T1, Protein cereblon/3-hydroxy-3-methylglutaryl-coenzyme A reductase (Cricetulus griseus); test: Protac activity at CRBN/HMGCR in Insig-1/Insig-2 deficient Chinese hamster SRD15 cells assessed as HMGCR level at 1 uM after 16 hrs in presence of 10 uM pomalidomide by immunoblotting analysis (reference value: 1)
Target sequence in this assay (G3H338 1-445 partner): as the sequence (G3H338 1-445 partner) above
Target sequence in this assay (P00347 whole entry): as the sequence (P00347 whole entry) above

[7] = molecular target: T2, Sterol regulatory element-binding protein 2 (Mus musculus) (UniProt Q3U1N2); test: Activation of SREBP2 pathway in mouse primary hepatocytes assessed as increase in HMGCR mRNA expression at 0.3 to 1 uM afer 16 hrs by quantitative real-time PCR analysis; assay type: cell-based
T2 sequence (whole entry): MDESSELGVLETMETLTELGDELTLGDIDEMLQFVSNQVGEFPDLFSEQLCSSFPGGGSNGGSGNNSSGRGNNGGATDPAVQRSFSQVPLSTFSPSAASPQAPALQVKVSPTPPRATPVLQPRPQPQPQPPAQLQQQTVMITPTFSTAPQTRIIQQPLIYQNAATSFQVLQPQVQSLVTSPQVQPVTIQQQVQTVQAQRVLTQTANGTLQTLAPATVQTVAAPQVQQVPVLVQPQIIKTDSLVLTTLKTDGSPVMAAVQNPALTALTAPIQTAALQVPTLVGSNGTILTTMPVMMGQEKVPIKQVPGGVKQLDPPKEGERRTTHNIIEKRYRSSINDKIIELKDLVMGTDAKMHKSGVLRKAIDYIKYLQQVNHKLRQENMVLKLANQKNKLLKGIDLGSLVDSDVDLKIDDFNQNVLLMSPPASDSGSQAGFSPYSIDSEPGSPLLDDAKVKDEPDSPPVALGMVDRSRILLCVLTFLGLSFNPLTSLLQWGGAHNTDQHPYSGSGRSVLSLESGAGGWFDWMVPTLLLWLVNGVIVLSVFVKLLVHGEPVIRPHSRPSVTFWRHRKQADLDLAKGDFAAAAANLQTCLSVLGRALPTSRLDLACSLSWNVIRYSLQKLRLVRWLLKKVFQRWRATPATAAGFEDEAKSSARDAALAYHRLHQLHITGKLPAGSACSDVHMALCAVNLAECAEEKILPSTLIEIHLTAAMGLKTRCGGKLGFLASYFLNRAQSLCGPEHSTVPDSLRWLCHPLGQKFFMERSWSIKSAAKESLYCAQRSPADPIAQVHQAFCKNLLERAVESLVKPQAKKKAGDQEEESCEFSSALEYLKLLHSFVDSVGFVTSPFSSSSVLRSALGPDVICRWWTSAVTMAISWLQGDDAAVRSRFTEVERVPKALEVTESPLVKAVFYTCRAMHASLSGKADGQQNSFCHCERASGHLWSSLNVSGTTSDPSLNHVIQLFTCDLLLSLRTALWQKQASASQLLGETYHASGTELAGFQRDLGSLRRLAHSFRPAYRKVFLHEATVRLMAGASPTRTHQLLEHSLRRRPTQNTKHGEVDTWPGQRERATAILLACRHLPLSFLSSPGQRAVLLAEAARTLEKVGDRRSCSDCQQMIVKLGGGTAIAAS

## CC(C)c1c(C(=O)Nc2ccccc2)c(-c2cccc(OCCCc3cn(CCOCCOCCOCCOCCNc4cccc5c4C(=O)N(C4CCC(=O)NC4=O)C5=O)nn3)c2)c(-c2ccc(F)cc2)n1CC[C@@H](O)C[C@@H](O)CC(=O)O (some centres not stated)
[1]
  fold change (FC): 1
[2]
  Activity: inactive
[3]
  Activity: Active
[4]
  fold change (FC): 0.8
[5]
  Activity: Active
[6]
  fold change (FC): 1
[7]
  Activity: Active
